This passage reports Activity, IC50 and inhibition results from ChEMBL document CHEMBL3758144, “Dihydroisocoumarin Derivatives from Marine-Derived Fungal Isolates and Their Anti-inflammatory Effects in Lipopolysaccharide-Induced BV2 Microglia” (J Nat Prod, 2015).

Active and inactive are the calls of the source. No cut-off for these calls is given here.

Series [1] has as its system BV-2. As to the kind of experiment: (§1) Antiinflammatory activity in LPS-induced […] BV2 cells assessed as reduction in NO production pretreated for 30 mins followed by LPS stimulation measured for 24 hrs by Greiss assay. Format: functional, cell-based. As to conditions: Mus musculus. In outline:
(§2)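 BV2 microglia in DMEM with 10% heat-inactivated FBS, penicillin/streptomycin and 2 mM L-glutamine at 37 °C, 5% CO2. Pretreated 30 min with test agent (10−80 μM range), then LPS 1 μg/mL for 24 h. Nitrite in supernatant measured by Griess reagent, absorbance at 525 nm. IC50 from mean of three experiments ± SD.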

Series [2] can be described thus: as §1. Type of series: functional, cell-based. The settings on record: BV-2. In outline:
as §2

Series [3] in a line: Cytotoxicity against […] BV2 cells at 10 to 80 uM by MTT assay. As to conditions: bv-2, 80 µM. Type of series: cell-based. A digest of the protocol: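 MTT added to BV2 cell suspension (1 × 10^5 cells/mL), incubated 30 min. Formazan dissolved in acidic 2-propanol and read at 540 nm. Compounds tested at 10−80 μM.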
A general note: Tetrazolium dyes change colour on reduction, which living cells bring about.

Series [4] concerns BV-2. Description: (§3) Antiinflammatory activity in LPS-induced […] BV2 cells assessed as reduction in PGE2 production pretreated for 30 mins followed by LPS stimulation measured for 24 hrs by ELISA. Type of series: functional, cell-based. The settings on record: Mus musculus. A digest of the protocol:
(§4)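 BV2 microglia cultured in 24-well plates and preincubated 30 min with test agent (10−80 μM range), then stimulated 24 h with LPS 1 μg/mL. Supernatant PGE2 quantified by ELISA kit. IC50 from mean of three experiments ± SD.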

The nature of series [5]: as §3. Type of series: functional, cell-based. The settings on record: BV-2. A digest of the protocol: as §4
The subject of series [6] is BV-2. As to the kind of experiment: Inhibition of LPS-induced iNOS expression in […] BV2 cells pretreated for 30 mins followed by LPS stimulation measured for 24 hrs by Western blot analysis. Format: functional, cell-based. As to conditions: Mus musculus. In outline: (§5)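 BV2 microglia pretreated 30 min with test agent at 20−80 μM, then LPS 1 μg/mL for 24 h. Lysates in 20 mM Tris-HCl pH 7.4 with protease inhibitors, protein by Lowry. SDS-PAGE, nitrocellulose transfer, milk block, ECL detection. Band densitometry normalized to β-actin.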

For series [7], the system named is BV-2. As to the kind of experiment: Inhibition of LPS-induced COX2 expression in […] BV2 cells pretreated for 30 mins followed by LPS stimulation measured for 24 hrs by Western blot analysis. Type of series: functional, cell-based. As to conditions: Mus musculus. In outline:
as §5
In general terms: Immunoblotting shows a protein as a band on a membrane.

A short description of series [8]: Effect on p38 expression in […] BV2 cells at 20 to 80 uM pretreated for 30 mins followed by LPS stimulation for 30 mins by Western blot analysis. Type of series: ADME, cell-based. As to conditions: bv-2, 0.5 h. In outline: (§6)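 BV2 microglia pretreated 30 min with test agent (20−80 μM), then LPS 1 μg/mL for 30 min. Total and phosphorylated ERK, JNK and p38 detected by Western blot (SDS-PAGE, nitrocellulose, ECL).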

Series [9] deals with T1, NF-kappa-B inhibitor alpha (Homo sapiens) (UniProt P25963).
T1 sequence (whole entry): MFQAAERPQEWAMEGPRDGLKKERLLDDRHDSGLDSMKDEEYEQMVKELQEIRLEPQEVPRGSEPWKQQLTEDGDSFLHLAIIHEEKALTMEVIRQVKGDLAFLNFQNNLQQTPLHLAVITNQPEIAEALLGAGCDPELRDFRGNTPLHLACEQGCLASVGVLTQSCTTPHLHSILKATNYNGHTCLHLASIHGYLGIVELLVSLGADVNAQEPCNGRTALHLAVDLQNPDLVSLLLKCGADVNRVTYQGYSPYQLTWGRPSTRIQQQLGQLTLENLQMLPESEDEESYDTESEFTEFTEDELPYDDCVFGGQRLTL
As to the kind of experiment: Inhibition of IkappaB-alpha phosphorylation in LPS-induced […] BV2 cells pretreated for 30 mins followed by LPS stimulation for 30 mins by Western blot analysis. Format: cell-based. As to conditions: BV-2. A digest of the protocol: (§7)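 BV2 microglia pretreated 30 min with test agent (20, 40, 80 μM), then LPS for 30 min. Cytosolic and nuclear fractions prepared with NE-PER reagents. Western blot for IκB-α, phospho-IκB-α, p65 and p50. Densitometry normalized to β-actin (cytosol) or PCNA (nucleus). Mean of three experiments ± SD.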

Series [10] addresses T1, NF-kappa-B inhibitor alpha (Homo sapiens). Description: Inhibition of IkappaB-alpha degradation in LPS-induced […] BV2 cells pretreated for 30 mins followed by LPS stimulation for 30 mins by Western blot analysis. Format: cell-based. As to conditions: BV-2. A digest of the protocol: as §7
The next series has as its system JNK (Mus musculus). Description: Inhibition of JNK phosphorylation in mouse BV2 cells at 20 to 80 uM pretreated for 30 mins followed by LPS stimulation for 30 mins by Western blot analysis. As to conditions: BV-2.
Series [11] can be described thus: Effect on JNK expression in […] BV2 cells at 20 to 80 uM pretreated for 30 mins followed by LPS stimulation for 30 mins by Western blot analysis. Format: ADME, cell-based. The settings on record: bv-2, 0.5 h. In outline: as §6
For series [12], the target named is Transcription factor p65 (Homo sapiens) (UniProt Q04206). Description: Inhibition of LPS-induced p65 translocation from cytosol to nucleus in […] BV2 cells pretreated for 30 mins followed by LPS stimulation for 30 mins by Western blot analysis. Type of series: cell-based. As to conditions: BV-2. In outline:
as §7

The next series has as its system p38 MAPK (Mus musculus). As to the kind of experiment: Inhibition of p38 phosphorylation in mouse BV2 cells pretreated for 30 mins followed by LPS stimulation for 30 mins by Western blot analysis. As to conditions: BV-2.
In series [13] the test system is BV-2. As to the kind of experiment: Inhibition of ERK phosphorylation in […] BV2 cells at 20 to 80 uM pretreated for 30 mins followed by LPS stimulation for 30 mins by Western blot analysis. Format: cell-based. A digest of the protocol: as §6
Series [14] addresses T2, Nuclear factor NF-kappa-B p105 subunit (Homo sapiens) (UniProt P19838).
T2 sequence (whole entry): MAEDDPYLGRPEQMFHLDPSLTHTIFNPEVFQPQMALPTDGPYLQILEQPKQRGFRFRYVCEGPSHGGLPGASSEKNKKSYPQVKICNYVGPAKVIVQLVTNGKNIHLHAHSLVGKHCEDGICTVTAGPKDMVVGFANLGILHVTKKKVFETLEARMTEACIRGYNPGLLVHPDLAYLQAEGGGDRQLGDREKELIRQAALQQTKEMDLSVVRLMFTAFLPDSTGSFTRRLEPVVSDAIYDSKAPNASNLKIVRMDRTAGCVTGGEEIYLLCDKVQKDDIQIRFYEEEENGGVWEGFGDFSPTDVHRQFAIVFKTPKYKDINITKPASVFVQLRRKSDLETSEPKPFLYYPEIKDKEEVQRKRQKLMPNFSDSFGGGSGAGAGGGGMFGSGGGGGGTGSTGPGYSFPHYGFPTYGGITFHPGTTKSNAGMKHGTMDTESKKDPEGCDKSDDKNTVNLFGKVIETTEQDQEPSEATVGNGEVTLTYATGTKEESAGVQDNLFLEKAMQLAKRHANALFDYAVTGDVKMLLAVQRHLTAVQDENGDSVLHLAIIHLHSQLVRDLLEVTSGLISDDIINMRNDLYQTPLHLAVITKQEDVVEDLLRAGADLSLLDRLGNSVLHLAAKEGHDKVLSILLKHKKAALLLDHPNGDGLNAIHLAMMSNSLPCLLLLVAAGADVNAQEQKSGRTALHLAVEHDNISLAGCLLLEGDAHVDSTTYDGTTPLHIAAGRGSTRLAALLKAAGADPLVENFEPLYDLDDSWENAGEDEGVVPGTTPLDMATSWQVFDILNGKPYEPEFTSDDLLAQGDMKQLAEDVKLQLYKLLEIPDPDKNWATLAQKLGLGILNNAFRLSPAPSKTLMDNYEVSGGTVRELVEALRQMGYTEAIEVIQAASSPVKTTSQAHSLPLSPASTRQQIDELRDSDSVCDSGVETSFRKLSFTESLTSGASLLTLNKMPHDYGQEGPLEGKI
Description: Inhibition of LPS-induced p50 translocation from cytosol to nucleus in […] BV2 cells pretreated for 30 mins followed by LPS stimulation for 30 mins by Western blot analysis. Format: cell-based. As to conditions: BV-2. In outline:
as §7

Series [15] is described as follows: Effect on ERK expression in […] BV2 cells at 20 to 80 uM pretreated for 30 mins followed by LPS stimulation for 30 mins by Western blot analysis. Format: ADME, cell-based. The settings on record: bv-2, 0.5 h. A digest of the protocol:
as §6

Sequence of Transcription factor p65 (Homo sapiens) (Q04206 whole entry): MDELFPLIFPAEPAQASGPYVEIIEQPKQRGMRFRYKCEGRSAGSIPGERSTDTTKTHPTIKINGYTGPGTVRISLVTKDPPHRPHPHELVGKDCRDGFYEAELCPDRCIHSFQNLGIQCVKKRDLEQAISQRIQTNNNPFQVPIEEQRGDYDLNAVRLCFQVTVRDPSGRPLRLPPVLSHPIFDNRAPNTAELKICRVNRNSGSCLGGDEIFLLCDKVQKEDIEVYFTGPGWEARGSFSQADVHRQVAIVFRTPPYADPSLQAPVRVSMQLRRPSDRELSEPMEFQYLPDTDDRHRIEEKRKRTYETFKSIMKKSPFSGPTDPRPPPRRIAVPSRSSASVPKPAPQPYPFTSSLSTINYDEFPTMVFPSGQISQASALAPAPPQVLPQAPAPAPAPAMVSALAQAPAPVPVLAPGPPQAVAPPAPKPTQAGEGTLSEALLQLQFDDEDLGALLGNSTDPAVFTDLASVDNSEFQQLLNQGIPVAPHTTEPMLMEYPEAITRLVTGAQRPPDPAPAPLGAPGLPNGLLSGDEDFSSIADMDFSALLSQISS

As a reminder, the IC50 is the concentration at which inhibition is half-maximal. For the compound `C[C@H]1C[C@@H](O)C[C@H](C[C@H]2Cc3cc(O)cc(O)c3C(=O)O2)O1`, the Activity entry is “Dose-dependent effect” with BV-2 [1], “Non-toxic” in [3] and “Dose-dependent effect” in the series on BV-2 [4]. The half-maximal inhibitory concentration (IC50) is 65 µM in [2] and 61 µM in series [5]. The inhibition result in the series on BV-2 [6] and with BV-2 [7] was “Dose-dependent effect” in each case.
Consider `COc1cc(O)cc2c1C(=O)O[C@@H](C[C@H]1CCC[C@H](C)O1)C2`, for which the Activity result in the series on BV-2 [1] was “Dose-dependent effect”; in series [3], “Non-toxic”; in the series on BV-2 [4], “Dose-dependent effect”. Besides, the 50% inhibitory concentration (IC50) is 28 µM in series [2] and 30 µM in series [5]. The inhibition result in the series on BV-2 [6] and with BV-2 [7] was “Dose-dependent effect” throughout.
On to `C[C@H]1CCC[C@H](C[C@H]2Cc3cc(O)cc(O)c3C(=O)O2)O1` [CLADOSPORIN], for which the Activity result with BV-2 [1] was “Dose-dependent effect”; in series [3], “Non-toxic”; in the series on BV-2 [4], “Dose-dependent effect”. Besides, the IC50 turned out to be 24 µM in [2] and 27 µM in series [5]. Besides, the inhibition entry in the series on BV-2 [6] and in the series on BV-2 [7] was “Dose-dependent effect” each time.
As for `COc1cc(O)c2c(c1)C[C@H](C[C@H]1CCC[C@H](C)O1)OC2=O`, the Activity entry with BV-2 [1] was “Dose-dependent effect”; in series [3], “Non-toxic”; in the series with BV-2 [4] it was “Dose-dependent effect”. Further, the IC50 in [2] and in [5] was 21 µM each time. Moreover, the inhibition entry with BV-2 [6] and with BV-2 [7] was “Dose-dependent effect” in each case.
For the compound `C[C@H]1CCC[C@H](C[C@H]2Cc3cc(O)cc(O[C@H]4O[C@H](CO)[C@@H](O)[C@H]4O)c3C(=O)O2)O1`, the Activity result was “Dose-dependent effect” in the series on BV-2 [1]; “Non-toxic” in series [8]; “Non-toxic” in series [3]; “Dose-dependent effect” in the series on BV-2 [4]; “Non-toxic” in series [11]; “Dose-dependent effect” in the series on p38 MAPK (Mus musculus). For the same compound, in series [15], the Activity entry is on record as “Non-toxic”. In addition, the IC50 in [2] was determined as 33 µM; in series [5] it was 34 µM. Moreover, the inhibition result (in series [9]; in series [10]; in series [12]; with BV-2 [6]; with BV-2 [7]; in series [14]) was “Dose-dependent effect” each time. The inhibition entry with JNK (Mus musculus) and with BV-2 [13] was “inactive” throughout.
`C[C@@H]1O[C@@H](C[C@H]2Cc3cc(O)cc(O)c3C(=O)O2)CC[C@@H]1O`: the results for the Activity result (with BV-2 [1]; in series [3]; in the series with BV-2 [4]) were “Dose-dependent effect”, “Non-toxic” and “Dose-dependent effect”, respectively. The results for the IC50 in [2] and in [5] were 20 µM and 23 µM, respectively. In addition, the inhibition entry in the series with BV-2 [6] and in the series with BV-2 [7] was “Dose-dependent effect” throughout.
